Measurements published in ChEMBL document CHEMBL4689842, “EUbOPEN Chemogenomics Library wave 1” (2021).

System: HEK-293T
Assay: Multiplex assay against HEK293T;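 for Population Tubulin-Different-Phenotype (%): share of the cells with healthy nuclei that show this phenotype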
Assay type: toxicity, cell-based
Details: human
Method in brief: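 Imaging took place on a CQ1 microscope at 37°C and 5% CO2 once compound had been added to live cells stained at seeding with Hoechst33342, BioTracker Green Microtubule Cytoskeleton Dye, MitoTracker Red and Annexin V Alexa Fluor 680. CellPathfinder machine-learning gating classed cells as Hoechst high-intensity objects or normal cells, classed normal cells as having healthy, pyknosed or fragmented nuclei, and classed pyknosed cells as mitotic or apoptotic. Tubulin, mitochondrial-mass and membrane-permeability phenotypes are per cents of the healthy-nucleus cells.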

[1] = 12 h, 1 µM, compound concentration 1 uM, replicate 1
[2] = 12 h, 1 µM, compound concentration 1 uM, replicate 2
[3] = 12 h, 10 µM, compound concentration 10 uM, replicate 1
[4] = 12 h, 10 µM, compound concentration 10 uM, replicate 2
[5] = 24 h, 1 µM, compound concentration 1 uM, replicate 1
[6] = 24 h, 1 µM, compound concentration 1 uM, replicate 2
[7] = 24 h, 10 µM, compound concentration 10 uM, replicate 1
[8] = 24 h, 10 µM, compound concentration 10 uM, replicate 2

CNC(=O)c1ccc(Nc2nc(OC3CCCC3)c3c(-c4ccc5nc(C)oc5c4)c[nH]c3n2)c(OC)c1 was tested, and the “Population Apoptotic (%)” value [1] was 36%, the “Population Fragmented Nuclei (%)” value [1] was 20% and the “Population Healthy Nuclei (%)” value [1] was 22%. For the same compound, the “Population Hoechst High Intensity Objects (%)” value [1] was 22%, the “Population Membrane Permeable-Phenotype (%)” value [1] was 19% and the “Population Mitochondria Different-Phenotype (%)” value [1] was 28%. For the same compound, the “Population Mitotic Cells (%)” value [1] was 63%, the “Population Normal (%)” value [1] was 77% and the “Population Pyknosed Nuclei (%)” value [1] was 57%. For the same compound, the “Population Tubulin-Different-Phenotype (%)” value [1] was 76%, the “Total Cell Count” value [1] was 469 and the “Population Apoptotic (%)” value [2] was 37%. The “Population Fragmented Nuclei (%)” value [2] was 2%, the “Population Healthy Nuclei (%)” value [2] was 77% and the “Population Hoechst High Intensity Objects (%)” value [2] was 4%. The “Population Membrane Permeable-Phenotype (%)” value [2] was 18%, the “Population Mitochondria Different-Phenotype (%)” value [2] was 47% and the “Population Mitotic Cells (%)” value [2] was 62%. The “Population Normal (%)” value [2] was 95%, the “Population Pyknosed Nuclei (%)” value [2] was 19% and the “Population Tubulin-Different-Phenotype (%)” value [2] was 94%. For the same compound, the “Total Cell Count” value [2] was 712, the “Population Apoptotic (%)” value [3] was 26% and the “Population Fragmented Nuclei (%)” value [3] was 19%. For the same compound, the “Population Healthy Nuclei (%)” value [3] was 50%, the “Population Hoechst High Intensity Objects (%)” value [3] was 20% and the “Population Membrane Permeable-Phenotype (%)” value [3] was 22%. The “Population Mitochondria Different-Phenotype (%)” value [3] was 13%, the “Population Mitotic Cells (%)” value [3] was 73% and the “Population Normal (%)” value [3] was 79%. The “Population Pyknosed Nuclei (%)” value [3] was 30%, the “Population Tubulin-Different-Phenotype (%)” value [3] was 58% and the “Total Cell Count” value [3] was 532. For the same compound, the “Population Apoptotic (%)” value [4] was 14%, the “Population Fragmented Nuclei (%)” value [4] was 3% and the “Population Healthy Nuclei (%)” value [4] was 91%. The “Population Hoechst High Intensity Objects (%)” value [4] was 5%, the “Population Membrane Permeable-Phenotype (%)” value [4] was 13% and the “Population Mitochondria Different-Phenotype (%)” value [4] was 27%. For the same compound, the “Population Mitotic Cells (%)” value [4] was 85%, the “Population Normal (%)” value [4] was 94% and the “Population Pyknosed Nuclei (%)” value [4] was 4%. For the same compound, the “Population Tubulin-Different-Phenotype (%)” value [4] was 83%, the “Total Cell Count” value [4] was 1205 and the “Population Apoptotic (%)” value [5] was 61%. The “Population Fragmented Nuclei (%)” value [5] was 28%, the “Population Healthy Nuclei (%)” value [5] was 13% and the “Population Hoechst High Intensity Objects (%)” value [5] was 25%. The “Population Membrane Permeable-Phenotype (%)” value [5] was 10%, the “Population Mitochondria Different-Phenotype (%)” value [5] was 54% and the “Population Mitotic Cells (%)” value [5] was 38%. For the same compound, the “Population Normal (%)” value [5] was 74%, the “Population Pyknosed Nuclei (%)” value [5] was 57% and the “Population Tubulin-Different-Phenotype (%)” value [5] was 58%. The “Total Cell Count” value [5] was 472, the “Population Apoptotic (%)” value [6] was 43% and the “Population Fragmented Nuclei (%)” value [6] was 3%. For the same compound, the “Population Healthy Nuclei (%)” value [6] was 80%, the “Population Hoechst High Intensity Objects (%)” value [6] was 9% and the “Population Membrane Permeable-Phenotype (%)” value [6] was 5%. The “Population Mitochondria Different-Phenotype (%)” value [6] was 66%, the “Population Mitotic Cells (%)” value [6] was 56% and the “Population Normal (%)” value [6] was 90%. For the same compound, the “Population Pyknosed Nuclei (%)” value [6] was 15%, the “Population Tubulin-Different-Phenotype (%)” value [6] was 78% and the “Total Cell Count” value [6] was 721. For the same compound, the “Population Apoptotic (%)” value [7] was 24%, the “Population Fragmented Nuclei (%)” value [7] was 20% and the “Population Healthy Nuclei (%)” value [7] was 62%. For the same compound, the “Population Hoechst High Intensity Objects (%)” value [7] was 15%, the “Population Membrane Permeable-Phenotype (%)” value [7] was 23% and the “Population Mitochondria Different-Phenotype (%)” value [7] was 15%. The “Population Mitotic Cells (%)” value [7] was 75%, the “Population Normal (%)” value [7] was 84% and the “Population Pyknosed Nuclei (%)” value [7] was 17%. The “Population Tubulin-Different-Phenotype (%)” value [7] was 81%, the “Total Cell Count” value [7] was 481 and the “Population Apoptotic (%)” value [8] was 11%. For the same compound, the “Population Fragmented Nuclei (%)” value [8] was 10%, the “Population Healthy Nuclei (%)” value [8] was 86% and the “Population Hoechst High Intensity Objects (%)” value [8] was 5%. The “Population Membrane Permeable-Phenotype (%)” value [8] was 17%, the “Population Mitochondria Different-Phenotype (%)” value [8] was 11% and the “Population Mitotic Cells (%)” value [8] was 88%. For the same compound, the “Population Normal (%)” value [8] was 94%, the “Population Pyknosed Nuclei (%)” value [8] was 2% and the “Population Tubulin-Different-Phenotype (%)” value [8] was 87%. For the same compound, the “Total Cell Count” value [8] was 1423.
In the case of Cc1ccc2nc(NCCN)c3ncc(C)n3c2c1.O=C(O)C(F)(F)F.O=C(O)C(F)(F)F, the “Population Apoptotic (%)” value [1] was 29%, the “Population Fragmented Nuclei (%)” value [1] was 14% and the “Population Healthy Nuclei (%)” value [1] was 67%. The “Population Hoechst High Intensity Objects (%)” value [1] was 13%, the “Population Membrane Permeable-Phenotype (%)” value [1] was 6% and the “Population Mitochondria Different-Phenotype (%)” value [1] was 2%. For the same compound, the “Population Mitotic Cells (%)” value [1] was 70%, the “Population Normal (%)” value [1] was 86% and the “Population Pyknosed Nuclei (%)” value [1] was 18%. The “Population Tubulin-Different-Phenotype (%)” value [1] was 3%, the “Total Cell Count” value [1] was 581 and the “Population Apoptotic (%)” value [2] was 14%. The “Population Fragmented Nuclei (%)” value [2] was 10%, the “Population Healthy Nuclei (%)” value [2] was 85% and the “Population Hoechst High Intensity Objects (%)” value [2] was 2%. For the same compound, the “Population Membrane Permeable-Phenotype (%)” value [2] was 1%, the “Population Mitochondria Different-Phenotype (%)” value [2] was 9% and the “Population Mitotic Cells (%)” value [2] was 85%. For the same compound, the “Population Normal (%)” value [2] was 97%, the “Population Pyknosed Nuclei (%)” value [2] was 3% and the “Population Tubulin-Different-Phenotype (%)” value [2] was 5%. The “Total Cell Count” value [2] was 1754, the “Population Apoptotic (%)” value [3] was 25% and the “Population Fragmented Nuclei (%)” value [3] was 13%. For the same compound, the “Population Healthy Nuclei (%)” value [3] was 58%, the “Population Hoechst High Intensity Objects (%)” value [3] was 14% and the “Population Membrane Permeable-Phenotype (%)” value [3] was 5%. The “Population Mitochondria Different-Phenotype (%)” value [3] was 14%, the “Population Mitotic Cells (%)” value [3] was 75% and the “Population Normal (%)” value [3] was 85%. The “Population Pyknosed Nuclei (%)” value [3] was 27%, the “Population Tubulin-Different-Phenotype (%)” value [3] was 14% and the “Total Cell Count” value [3] was 591. The “Population Apoptotic (%)” value [4] was 26%, the “Population Fragmented Nuclei (%)” value [4] was 5% and the “Population Healthy Nuclei (%)” value [4] was 83%. For the same compound, the “Population Hoechst High Intensity Objects (%)” value [4] was 5%, the “Population Membrane Permeable-Phenotype (%)” value [4] was 1% and the “Population Mitochondria Different-Phenotype (%)” value [4] was 27%. The “Population Mitotic Cells (%)” value [4] was 73%, the “Population Normal (%)” value [4] was 94% and the “Population Pyknosed Nuclei (%)” value [4] was 10%. For the same compound, the “Population Tubulin-Different-Phenotype (%)” value [4] was 19%, the “Total Cell Count” value [4] was 1004 and the “Population Apoptotic (%)” value [5] was 35%. The “Population Fragmented Nuclei (%)” value [5] was 14%, the “Population Healthy Nuclei (%)” value [5] was 76% and the “Population Hoechst High Intensity Objects (%)” value [5] was 6%. For the same compound, the “Population Membrane Permeable-Phenotype (%)” value [5] was 5%, the “Population Mitochondria Different-Phenotype (%)” value [5] was 3% and the “Population Mitotic Cells (%)” value [5] was 64%. For the same compound, the “Population Normal (%)” value [5] was 93%, the “Population Pyknosed Nuclei (%)” value [5] was 8% and the “Population Tubulin-Different-Phenotype (%)” value [5] was 6%. For the same compound, the “Total Cell Count” value [5] was 670, the “Population Apoptotic (%)” value [6] was 5% and the “Population Fragmented Nuclei (%)” value [6] was 30%. The “Population Healthy Nuclei (%)” value [6] was 67%, the “Population Hoechst High Intensity Objects (%)” value [6] was 3% and the “Population Membrane Permeable-Phenotype (%)” value [6] was 4%. For the same compound, the “Population Mitochondria Different-Phenotype (%)” value [6] was 1%, the “Population Mitotic Cells (%)” value [6] was 94% and the “Population Normal (%)” value [6] was 96%. For the same compound, the “Population Pyknosed Nuclei (%)” value [6] was 1%, the “Total Cell Count” value [6] was 2957 and the “Population Apoptotic (%)” value [7] was 38%. The “Population Fragmented Nuclei (%)” value [7] was 14%, the “Population Healthy Nuclei (%)” value [7] was 60% and the “Population Hoechst High Intensity Objects (%)” value [7] was 20%. The “Population Membrane Permeable-Phenotype (%)” value [7] was 6%, the “Population Mitochondria Different-Phenotype (%)” value [7] was 18% and the “Population Mitotic Cells (%)” value [7] was 61%. The “Population Normal (%)” value [7] was 79%, the “Population Pyknosed Nuclei (%)” value [7] was 25% and the “Population Tubulin-Different-Phenotype (%)” value [7] was 12%. The “Total Cell Count” value [7] was 482, the “Population Apoptotic (%)” value [8] was 44% and the “Population Fragmented Nuclei (%)” value [8] was 7%. For the same compound, the “Population Healthy Nuclei (%)” value [8] was 85%, the “Population Hoechst High Intensity Objects (%)” value [8] was 10% and the “Population Membrane Permeable-Phenotype (%)” value [8] was 1%. The “Population Mitochondria Different-Phenotype (%)” value [8] was 27%, the “Population Mitotic Cells (%)” value [8] was 55% and the “Population Normal (%)” value [8] was 89%. For the same compound, the “Population Pyknosed Nuclei (%)” value [8] was 6%, the “Population Tubulin-Different-Phenotype (%)” value [8] was 19% and the “Total Cell Count” value [8] was 858.
